Test [1] addresses T1, Gonadotropin-releasing hormone receptor (Rattus norvegicus) (UniProt P30969).
T1 sequence (whole entry): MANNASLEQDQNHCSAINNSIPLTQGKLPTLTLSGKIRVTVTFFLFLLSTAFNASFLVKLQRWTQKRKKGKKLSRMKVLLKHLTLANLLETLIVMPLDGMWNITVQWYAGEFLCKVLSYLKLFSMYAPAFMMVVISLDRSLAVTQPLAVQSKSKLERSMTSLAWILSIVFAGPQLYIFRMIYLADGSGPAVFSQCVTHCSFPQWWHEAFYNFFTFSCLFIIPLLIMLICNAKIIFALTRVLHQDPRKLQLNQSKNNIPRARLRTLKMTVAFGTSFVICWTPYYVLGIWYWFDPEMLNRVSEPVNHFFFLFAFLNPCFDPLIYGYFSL
Nature of the test: Antagonist activity at LH-RH receptor in Sprague-Dawley rat pituitary gland assessed as change in LHRH-stimulated FSH release at 100 ug/ml preincubated for 4 hrs followed by LH-RH addition at 5th and 6th hr 5 mins post compound addition and measured for 6 hrs by RIA. The procedure, abridged: (§1)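 Pituitaries from 20-day-old female Sprague-Dawley rats, two per 1 mL lactated Ringer's, shaken 6 h at 37 °C with medium changed each hour. Analogue added at hours 3–6. LH-RH 0.6 ng/mL medium added 5 min after peptide at hours 5 and 6. LH and FSH measured by RIA against rat standards. Change in ng/mL with SEM and p values.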

In test [2] the target is T1, Gonadotropin-releasing hormone receptor (Rattus norvegicus). Nature of the test: Antagonist activity at LH-RH receptor in Sprague-Dawley rat pituitary gland assessed as change in LHRH-stimulated LH release at 1 ug/ml preincubated for 4 hrs followed by LH-RH addition at 5th and 6th hr 5 mins post compound addition and measured for 6 hrs by RIA. The essentials: as §1

Test [3] shares this target. Nature of the test: Antagonist activity at LH-RH receptor in Sprague-Dawley rat pituitary gland assessed as change in LHRH-stimulated LH release at 10 ug/ml preincubated for 4 hrs followed by LH-RH addition at 5th and 6th hr 5 mins post compound addition and measured for 6 hrs by RIA. The procedure, abridged: as §1
For test [4], the system named is Rattus norvegicus. Nature of the test: Antiovulatory activity in rat assessed as inhibition of ovulation at 750 ug, sc relative to vehicle-treated control. Type of test: functional. The procedure, abridged: (§2)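 Rats with 4-day cycles given one sc injection of analogue in corn oil on proestrus, between 12 and 12:30 p.m. Controls received 0.3 mL corn oil. Ova shed were counted on estrus. Percent of rats with ovulation inhibited was recorded, with ova per ovulating rat ± SEM.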

For test [5], the target named is T1, Gonadotropin-releasing hormone receptor (Rattus norvegicus). Nature of the test: Antagonist activity at LH-RH receptor in Sprague-Dawley rat pituitary gland assessed as change in LHRH-stimulated LH release at 0.1 ug/ml preincubated for 4 hrs followed by LH-RH addition at 5th and 6th hr 5 mins post compound addition and measured for 6 hrs by RIA. The procedure, abridged:
as §1

Test [6] has the same target. The experiment in a line: Agonist activity at LH-RH receptor in Sprague-Dawley rat pituitary gland assessed as change in FSH release at 100 ug/ml measured for 6 hrs by RIA. The essentials: (§3)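 Two pituitaries from 20-day-old female Sprague-Dawley rats incubated 6 h at 37 °C in 1 mL lactated Ringer's with shaking. Medium removed hourly and replaced. Analogue alone added at hours 3–6. LH and FSH measured by RIA, expressed as ng/mL of medium against LH-LER-1240-2 and NIAMDD rat FSH RP-1 standards. Change reported with SEM.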

The target is the same in test [7]. The experiment in a line: Antagonist activity at LH-RH receptor in Sprague-Dawley rat pituitary gland assessed as change in LHRH-stimulated LH release at 100 ug/ml preincubated for 4 hrs followed by LH-RH addition at 5th and 6th hr 5 mins post compound addition and measured for 6 hrs by RIA. The essentials: as §1
Test [8] shares this target. Nature of the test: Antagonist activity at LH-RH receptor in Sprague-Dawley rat pituitary gland assessed as change in LHRH-stimulated FSH release at 10 ug/ml preincubated for 4 hrs followed by LH-RH addition at 5th and 6th hr 5 mins post compound addition and measured for 6 hrs by RIA. The procedure, abridged:
as §1

Test [9] shares this target. Nature of the test: Agonist activity at LH-RH receptor in Sprague-Dawley rat pituitary gland assessed as change in LH release at 100 ug/ml measured for 6 hrs by RIA. The essentials:
as §3

For test [10] the target is unchanged. Nature of the test: Antagonist activity at LH-RH receptor in Sprague-Dawley rat pituitary gland assessed as change in LHRH-stimulated FSH release at 1 ug/ml preincubated for 4 hrs followed by LH-RH addition at 5th and 6th hr 5 mins post compound addition and measured for 6 hrs by RIA. The procedure, abridged: as §1
Test [11] shares this target. Nature of the test: Antagonist activity at LH-RH receptor in Sprague-Dawley rat pituitary gland assessed as change in LHRH-stimulated FSH release at 0.1 ug/ml preincubated for 4 hrs followed by LH-RH addition at 5th and 6th hr 5 mins post compound addition and measured for 6 hrs by RIA. The procedure, abridged: as §1
In test [12] the test system is Rattus norvegicus. Nature of the test: Antiovulatory activity in rat assessed as inhibition of ovulation at 375 ug, sc relative to vehicle-treated control. The format is functional. The procedure, abridged: as §2
For test [13], the system named is Rattus norvegicus. Nature of the test: Antiovulatory activity in rat assessed as inhibition of ovulation at 1500 ug, sc relative to vehicle-treated control. Type of test: functional. The procedure, abridged:
as §2

From ChEMBL document CHEMBL3244155, “Inhibitory analogues of the luteinizing hormone-releasing hormone having D-aromatic residues in positions 2 and 6 and variation in position 3” (1978) come the findings set out here.

Calls of active or inactive are those of the source. The rule behind the calls is not given here. Non-standard residues stand in square brackets, D forms with d. Residues, ends and D or L forms follow the SMILES beside them. pGlu = O=C1CC[C@@H](C(=O)O)N1

As for `CC(C)C[C@H](NC(=O)[C@@H](Cc1ccccc1)NC(=O)[C@H](Cc1ccc(O)cc1)NC(=O)[C@H](CO)NC(=O)[C@@H](NC(=O)[C@@H](Cc1ccccc1)NC(=O)[C@@H]1CCC(=O)N1)[C@@H](C)O)C(=O)N[C@@H](CCCNC(=N)N)C(=O)N1CCC[C@H]1C(=O)NCC(N)=O`, the Activity in test [1] came to 379 ng/mL; in test [2], 97 ng/mL; in test [3], 18 ng/mL; in test [5], 159 ng/mL; in test [7], 16 ng/mL; in test [8], 751 ng/mL. Further, the Activity in [10] came out at 2450 ng/mL; in test [11] it was 5470 ng/mL. The “inhibition (INH)” value with Rattus norvegicus [4] is 0%. Besides, the result in [6] and in [9] was inactive.

`CSCC[C@H](NC(=O)[C@@H](Cc1ccccc1)NC(=O)[C@@H]1CCC(=O)N1)C(=O)N[C@@H](CO)C(=O)N[C@@H](Cc1ccc(O)cc1)C(=O)N[C@H](Cc1c[nH]c2ccccc12)C(=O)N[C@@H](CC(C)C)C(=O)N[C@@H](CCCNC(=N)N)C(=O)N1CCC[C@H]1C(=O)NCC(N)=O`: the Activity in test [1] was -672 ng/mL; in test [2], 52 ng/mL; in test [5], 77 ng/mL; in test [7] it was 10 ng/mL; in [10] it was -291 ng/mL; in test [11] it was 3270 ng/mL. Further, the “inhibition (INH)” value in the test with Rattus norvegicus [4] is given as 20%. Moreover, the result in test [6] and in test [9] was inactive.

For the compound `CC(C)C[C@H](NC(=O)[C@@H](Cc1ccccc1)NC(=O)[C@H](Cc1ccc(O)cc1)NC(=O)[C@H](CO)NC(=O)[C@@H]1CCCN1C(=O)[C@@H](Cc1ccccc1)NC(=O)[C@@H]1CCC(=O)N1)C(=O)N[C@@H](CCCNC(=N)N)C(=O)N1CCC[C@H]1C(=O)NCC(N)=O` ([pGlu][dF]PSY[dF]LRPG-NH2), the “inhibition (INH)” value in the test on Rattus norvegicus [12] is 20%; with Rattus norvegicus [4], 100%. Also, the Activity worked out at 179 ng/mL in test [1]; 17 ng/mL in test [2]; 46 ng/mL in test [5]; 12 ng/mL in test [7]; 280 ng/mL in test [10]; 1380 ng/mL in [11]. Besides, the outcome in test [6] and in test [9] was inactive.

Consider `CC(C)C[C@H](NC(=O)[C@@H](Cc1c[nH]c2ccccc12)NC(=O)[C@H](Cc1ccc(O)cc1)NC(=O)[C@H](CO)NC(=O)[C@@H](NC(=O)[C@@H](Cc1ccccc1)NC(=O)[C@@H]1CCC(=O)N1)C(C)C)C(=O)N[C@@H](CCCNC(=N)N)C(=O)N1CCC[C@H]1C(=O)NCC(N)=O`, for which the Activity in test [1] was 110 ng/mL; in test [2], -32 ng/mL; in test [5], 44 ng/mL; in test [7] it was 7 ng/mL; in [10], -1140 ng/mL; in [11] it was 3010 ng/mL. In addition, the results for the “inhibition (INH)” value in the test on Rattus norvegicus [4] and in the test on Rattus norvegicus [13] were 16% and 60%, respectively. In addition, the result in test [6] and in [9] was inactive.

For the compound `CC(C)C[C@H](NC(=O)[C@@H](Cc1ccccc1)NC(=O)[C@H](Cc1ccc(O)cc1)NC(=O)[C@H](CO)NC(=O)CN(C)C(=O)[C@@H](Cc1ccccc1)NC(=O)[C@@H]1CCC(=O)N1)C(=O)N[C@@H](CCCNC(=N)N)C(=O)N1CCC[C@H]1C(=O)NCC(N)=O`, the Activity was 321 ng/mL in test [1]; 127 ng/mL in test [2]; 22 ng/mL in test [3]; 339 ng/mL in [5]; 13 ng/mL in test [7]; 518 ng/mL in test [8]. The Activity amounted to 3450 ng/mL in test [10] and 4590 ng/mL in test [11]. Further, the “inhibition (INH)” value in the test on Rattus norvegicus [4] amounted to 50%. Besides, the outcome in test [6] and in test [9] was inactive.

In the case of `CC(C)C[C@H](NC(=O)[C@@H](Cc1ccccc1)NC(=O)[C@H](Cc1ccc(O)cc1)NC(=O)[C@H](CO)NC(=O)[C@H](CCCNC(=N)N)NC(=O)[C@@H](Cc1ccccc1)NC(=O)[C@@H]1CCC(=O)N1)C(=O)N[C@@H](CCCNC(=N)N)C(=O)N1CCC[C@H]1C(=O)NCC(N)=O`, the Activity in [1] was -133 ng/mL; in test [2] it was 51 ng/mL; in test [3] it was 34 ng/mL; in test [5], 276 ng/mL; in test [7], 18 ng/mL; in [8], 380 ng/mL. Besides, the Activity came out at 1390 ng/mL in test [10] and 5390 ng/mL in test [11]. Besides, in the test with Rattus norvegicus [4], the “inhibition (INH)” value is 40%. In addition, the result in test [6] and in test [9] was inactive.

Regarding `CC(C)C[C@H](NC(=O)[C@@H](Cc1c[nH]c2ccccc12)NC(=O)[C@H](Cc1ccc(O)cc1)NC(=O)[C@H](CO)NC(=O)[C@@H](Cc1ccccc1)NC(=O)[C@@H](Cc1ccccc1)NC(=O)[C@@H]1CCC(=O)N1)C(=O)N[C@@H](CCCNC(=N)N)C(=O)N1CCC[C@H]1C(=O)NCC(N)=O`, the Activity in [1] was -814 ng/mL; in test [2], 39 ng/mL; in test [5], 97 ng/mL; in test [7], 10 ng/mL; in test [10], 70 ng/mL; in test [11] it was 2120 ng/mL. Besides, the “inhibition (INH)” value with Rattus norvegicus [4] is 40%. The result in [6] and in test [9] was inactive.

Take `CC[C@H](C)[C@H](NC(=O)[C@@H](Cc1ccccc1)NC(=O)[C@@H]1CCC(=O)N1)C(=O)N[C@@H](CO)C(=O)N[C@@H](Cc1ccc(O)cc1)C(=O)N[C@H](Cc1c[nH]c2ccccc12)C(=O)N[C@@H](CC(C)C)C(=O)N[C@@H](CCCNC(=N)N)C(=O)N1CCC[C@H]1C(=O)NCC(N)=O`: the Activity in test [1] is 645 ng/mL; in [2], 21 ng/mL; in test [5], 143 ng/mL; in test [7], 68 ng/mL; in [10], -348 ng/mL; in [11], 2310 ng/mL. The “inhibition (INH)” value with Rattus norvegicus [4] came out at 0%. Also, the result in [6] and in test [9] was inactive.
